Our source for the inhibition, Ki and Activity values is ChEMBL document CHEMBL1152542, “Synthesis of pentopyranosyl-containing thiodisaccharides. Inhibitory activity against beta-glycosidases” (Bioorg Med Chem, 2009).

Calls of active or inactive are those of the source. No cut-off for these calls is given here.

Assay [1] addresses T1, Exo-1,4-beta-xylosidase xlnD (Aspergillus niger) (UniProt O00089).
T1 sequence (whole entry): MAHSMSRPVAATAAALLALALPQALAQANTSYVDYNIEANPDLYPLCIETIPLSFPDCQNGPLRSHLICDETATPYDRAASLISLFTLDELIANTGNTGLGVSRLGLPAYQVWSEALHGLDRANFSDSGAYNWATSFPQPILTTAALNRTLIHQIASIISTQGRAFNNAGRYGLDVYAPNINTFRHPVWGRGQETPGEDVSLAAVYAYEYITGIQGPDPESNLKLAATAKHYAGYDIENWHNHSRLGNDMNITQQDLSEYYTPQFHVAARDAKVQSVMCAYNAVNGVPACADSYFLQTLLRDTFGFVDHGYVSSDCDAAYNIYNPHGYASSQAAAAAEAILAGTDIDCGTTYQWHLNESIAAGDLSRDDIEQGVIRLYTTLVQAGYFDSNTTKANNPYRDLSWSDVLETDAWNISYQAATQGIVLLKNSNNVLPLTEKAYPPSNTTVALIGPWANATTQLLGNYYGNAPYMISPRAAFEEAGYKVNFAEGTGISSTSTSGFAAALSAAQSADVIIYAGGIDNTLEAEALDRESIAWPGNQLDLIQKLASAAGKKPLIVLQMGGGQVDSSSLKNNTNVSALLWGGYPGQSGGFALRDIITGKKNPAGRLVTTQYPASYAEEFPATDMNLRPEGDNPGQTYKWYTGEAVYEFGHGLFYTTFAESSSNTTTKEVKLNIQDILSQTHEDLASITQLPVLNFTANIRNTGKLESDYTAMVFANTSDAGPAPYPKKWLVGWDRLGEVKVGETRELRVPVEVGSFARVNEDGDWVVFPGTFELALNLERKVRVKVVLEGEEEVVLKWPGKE
Nature of the assay: Inhibition of Aspergillus niger beta-xylosidase at 10 mM after 15 mins by visible absorption spectroscopy. The procedure, abridged: (§1)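 A. niger β-xylosidase (0.04 U) was incubated with p-nitrophenyl β-D-xylopyranoside (0.5–10.0 mM) in 50 mM sodium acetate, pH 5.0, with or without inhibitor (2.0–10.0 or 5.0–15.0 mM) for 15 min at 25 °C. The reaction was stopped with 0.2 M sodium borate, pH 10.0, and absorbance was read at 400 nm.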

The next assay deals with Prunus dulcis. Nature of the assay: Inhibition of almond beta-glucosidase at 4 to 6 mM after 15 mins by visible absorption spectroscopy. The procedure, abridged:
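Almond β-glucosidase (2.0 mU) was incubated with p-nitrophenyl β-D-glucopyranoside (0.5–10.0 mM) in 50 mM sodium acetate, pH 5.6, with or without inhibitor (4.0–6.0 mM) for 15 min at 37 °C. The reaction was stopped with sodium borate, pH 10.0, and absorbance was read at 400 nm.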

For another assay, the target named is Beta-galactosidase (Escherichia coli, UniProt Q8VNN2). The assay can be described thus: Inhibition of Escherichia coli beta-galactosidase by Lineweaver-Burke plot analysis. The essentials:
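Kinetics of E. coli β-galactosidase with o-nitrophenyl β-D-galactopyranoside (0.2–5.0 mM) in 100 mM sodium phosphate, pH 7.3, with 1.2 mM MgCl₂ and 100 mM 2-mercaptoethanol, 10 min at 37 °C, borate quench, absorbance at 410 nm. Inhibitor was tested at 0, 0.40, 0.80 and 1.20 mM, and data were analysed by Lineweaver–Burk double-reciprocal plot.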

For assay [2], the target named is Beta-galactosidase (Escherichia coli) (UniProt Q8VNN2). Nature of the assay: Inhibition of Escherichia coli beta-galactosidase assessed as formation of o-nitrophenol at 0.6 to 4 mM after 10 mins by visible absorption spectroscopy.
Assay [3] addresses T1, Exo-1,4-beta-xylosidase xlnD (Aspergillus niger). The assay can be described thus: Inhibition of Aspergillus niger beta-xylosidase at 15 mM after 15 mins by visible absorption spectroscopy. The procedure, abridged: as §1
Assay [4] addresses Beta-galactosidase (Escherichia coli) (UniProt Q8VNN2). Nature of the assay: Inhibition of Escherichia coli beta-galactosidase assessed as formation of o-nitrophenol at 0.01 to 0.05 mM after 10 mins by visible absorption spectroscopy. The procedure, abridged: (§2)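 E. coli β-galactosidase (0.3 U) was incubated with o-nitrophenyl β-D-galactopyranoside (0.2–5.0 mM) in 100 mM sodium phosphate, pH 7.3, containing 1.2 mM MgCl₂ and 100 mM 2-mercaptoethanol, with or without inhibitor, for 10 min at 37 °C. The reaction was quenched with 0.2 M sodium borate, pH 10.0, and released o-nitrophenol was read at 410 nm.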

The target is the same in assay [5]. The assay can be described thus: Inhibition of Escherichia coli beta-galactosidase assessed as formation of o-nitrophenol at 0.4 to 1.2 mM after 10 mins by visible absorption spectroscopy. The essentials: as §2

As a reminder, the Ki is the dissociation constant of the complex between target and ligand, obtained from inhibition or displacement. A lower Ki goes with a stronger hold on the target.

Sequence of Beta-galactosidase (Q8VNN2 whole entry): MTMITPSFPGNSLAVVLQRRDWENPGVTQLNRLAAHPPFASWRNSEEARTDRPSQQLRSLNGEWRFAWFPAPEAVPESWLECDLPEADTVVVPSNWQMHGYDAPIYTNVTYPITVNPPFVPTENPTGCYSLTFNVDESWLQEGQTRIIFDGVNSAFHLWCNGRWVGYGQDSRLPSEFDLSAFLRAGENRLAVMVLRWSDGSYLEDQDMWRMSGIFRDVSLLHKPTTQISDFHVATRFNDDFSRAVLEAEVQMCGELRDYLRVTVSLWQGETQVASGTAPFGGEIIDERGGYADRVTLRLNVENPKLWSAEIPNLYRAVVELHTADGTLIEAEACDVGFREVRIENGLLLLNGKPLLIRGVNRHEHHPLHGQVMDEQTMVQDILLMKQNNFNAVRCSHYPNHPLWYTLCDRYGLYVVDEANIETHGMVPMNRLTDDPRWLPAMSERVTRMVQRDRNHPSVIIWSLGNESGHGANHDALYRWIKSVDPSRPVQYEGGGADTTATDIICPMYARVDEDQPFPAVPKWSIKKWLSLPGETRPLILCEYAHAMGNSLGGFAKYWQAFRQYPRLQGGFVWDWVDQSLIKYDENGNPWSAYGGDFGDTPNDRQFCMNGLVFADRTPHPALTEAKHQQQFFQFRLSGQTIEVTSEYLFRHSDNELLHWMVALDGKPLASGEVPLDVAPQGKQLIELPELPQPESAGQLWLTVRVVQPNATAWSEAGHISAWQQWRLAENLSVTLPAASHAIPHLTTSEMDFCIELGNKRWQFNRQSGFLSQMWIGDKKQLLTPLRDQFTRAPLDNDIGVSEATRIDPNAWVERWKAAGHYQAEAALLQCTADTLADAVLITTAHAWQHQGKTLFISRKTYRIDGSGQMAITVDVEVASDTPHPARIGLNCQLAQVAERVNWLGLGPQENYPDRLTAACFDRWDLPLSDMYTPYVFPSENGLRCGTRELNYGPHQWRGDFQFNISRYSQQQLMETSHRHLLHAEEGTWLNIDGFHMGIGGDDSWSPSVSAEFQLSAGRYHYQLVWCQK
Sequence of Beta-galactosidase (Escherichia coli) (Q8VNN2 whole entry, looked up): as the sequence (Q8VNN2 whole entry) above

For the molecule `CC(C)O[C@H]1O[C@H](CO)[C@H](S[C@@H]2OC[C@@H](O)[C@H](O)[C@H]2O)C[C@@H]1O`, the inhibition entry (in assay [1]; with Prunus dulcis; in assay [2]) was “inactive” each time. In addition, the affinity at Beta-galactosidase corresponds to a Ki of 120 µM.
As to `CC(C)O[C@H]1O[C@H](CO)[C@H](S[C@@H]2OC[C@@H](O)[C@H](O)[C@H]2O)C[C@H]1O`, the inhibition entry (in assay [3]; with Prunus dulcis; in assay [2]) was “inactive” each time. This molecule registered a Ki on Beta-galactosidase of 160 µM.
For the molecule `OC[C@H]1O[C@@H](S[C@@H]2CO[C@@H](OCc3ccccc3)[C@@H](O)C2)[C@H](O)[C@@H](O)[C@H]1O`, the outcome in assay [4] was Active. Besides, at Beta-galactosidase, the affinity, expressed as Ki, was 32 µM.
Turning to `OC[C@H]1O[C@@H](S[C@@H]2CO[C@@H](OCc3ccccc3)[C@H](O)C2)[C@H](O)[C@@H](O)[C@H]1O`, the outcome in assay [5] was Active. This molecule also gave a Ki at Beta-galactosidase of 800 µM.
